Measurements reported in ChEMBL document CHEMBL4350999, “Enhanced tumor retention of NTSR1-targeted agents by employing a hydrophilic cysteine cathepsin inhibitor” (Eur J Med Chem, 2019).

Key:
Details in all cases: in vivo
[1] = Drug uptake in bone of SCID mouse xenografted with human HT-29 cells at 0.37 MBq/mouse, iv measured at 24 hrs using 177Lu labelled compound by gamma counter analysis; assay type: ADME, organism-based, Bone element
In short: (§1)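 Female SCID mice bearing s.c. flank HT-29 xenografts (5 × 10^6 cells in Matrigel, ~80 mm3). Given 10 μCi (0.37 MBq) 177Lu conjugate i.v. by tail vein; groups sacrificed at 4, 24, 72 h. Tissues weighed and gamma-counted as %ID/g, excretion as %ID; n = 5, mean ± SD. Blocking arms: colchicine 1 mg/kg i.p. beforehand, or D-lysine 40 mg/kg co-injected.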

[2] = Drug uptake in bone of SCID mouse xenografted with human HT-29 cells at 0.37 MBq/mouse, iv measured at 4 hrs using 177Lu labelled compound by gamma counter analysis; assay type: ADME, organism-based, Bone element
In short: (§2)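 Female SCID mice (5 weeks) bore s.c. flank xenografts of HT-29 cells (5 × 10^6 in Matrigel), used at about 80 mm3 (two weeks) and randomized. Each mouse received 10 μCi (0.37 MBq) of HPLC-purified 177Lu-conjugate via tail vein. Tissues were excised, weighed and gamma-counted, expressed as %ID/g; mean ± SD, n = 5.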

[3] = Drug excretion in SCID mouse xenografted with human HT-29 cells at 0.37 MBq/mouse, iv measured after 72 hrs using 177Lu labelled compound; assay type: ADME, organism-based; in short: as §1
[4] = Drug uptake in liver of SCID mouse xenografted with human HT-29 cells at 0.37 MBq/mouse, iv measured at 24 hrs using 177Lu labelled compound by gamma counter analysis; assay type: ADME, organism-based; in short: as §2
[5] = Drug uptake in heart of SCID mouse xenografted with human HT-29 cells at 0.37 MBq/mouse, iv measured at 4 hrs using 177Lu labelled compound by gamma counter analysis; assay type: ADME, organism-based; in short: as §2
[6] = Drug uptake in lung of SCID mouse xenografted with human HT-29 cells at 0.37 MBq/mouse, iv measured at 4 hrs using 177Lu labelled compound by gamma counter analysis; assay type: ADME, organism-based; in short: as §2
[7] = Drug uptake in spleen of SCID mouse xenografted with human HT-29 cells at 0.37 MBq/mouse, iv measured at 4 hrs using 177Lu labelled compound by gamma counter analysis; assay type: ADME, organism-based
In short: (§3)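 Female SCID mice (5 weeks old) received s.c. flank HT-29 cells (5 × 10^6 in Matrigel). At ~80 mm3, two weeks later, mice were randomized and given 10 μCi (0.37 MBq) of purified 177Lu conjugate i.v. by tail vein. Mice were killed at 4, 24 or 72 h. Tissues were weighed and gamma counted as %ID/g, mean ± SD, n = 5. Tumor-to-tissue ratios were calculated.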

[8] = Drug uptake in muscle of SCID mouse xenografted with human HT-29 cells at 0.37 MBq/mouse, iv measured at 4 hrs using 177Lu labelled compound by gamma counter analysis; assay type: ADME, organism-based, Muscle tissue; in short: as §2
[9] = Drug uptake in liver of SCID mouse xenografted with human HT-29 cells at 0.37 MBq/mouse, iv measured at 72 hrs using 177Lu labelled compound by gamma counter analysis; assay type: ADME, organism-based; in short: as §2
[10] = Drug uptake in SCID mouse xenografted with human HT-29 cells assessed as tumour retention level at 0.37 MBq/mouse, iv measured at 4 hrs using 177Lu labelled compound by gamma counter analysis; assay type: ADME, organism-based; in short: as §1
[11] = Drug uptake in stomach of SCID mouse xenografted with human HT-29 cells at 0.37 MBq/mouse, iv measured at 72 hrs using 177Lu labelled compound by gamma counter analysis; assay type: ADME, organism-based; in short: as §3
[12] = Drug uptake in large intestine of SCID mouse xenografted with human HT-29 cells at 0.37 MBq/mouse, iv measured at 72 hrs using 177Lu labelled compound by gamma counter analysis; assay type: ADME, organism-based; in short: as §2
[13] = Drug uptake in small intestine of SCID mouse xenografted with human HT-29 cells at 0.37 MBq/mouse, iv measured at 4 hrs using 177Lu labelled compound by gamma counter analysis; assay type: ADME, organism-based; in short: as §2
[14] = Drug uptake in spleen of SCID mouse xenografted with human HT-29 cells at 0.37 MBq/mouse, iv measured at 72 hrs using 177Lu labelled compound by gamma counter analysis; assay type: ADME, organism-based; in short: as §3
[15] = Drug excretion in SCID mouse xenografted with human HT-29 cells at 0.37 MBq/mouse, iv measured at 24 hrs using 177Lu labelled compound by gamma counter analysis; assay type: ADME, organism-based; in short: as §1
[16] = Drug uptake in pancreas of SCID mouse xenografted with human HT-29 cells at 0.37 MBq/mouse, iv measured at 24 hrs using 177Lu labelled compound by gamma counter analysis; assay type: ADME, organism-based; in short: as §2
[17] = Drug uptake in blood of SCID mouse xenografted with human HT-29 cells at 0.37 MBq/mouse, iv measured at 24 hrs using 177Lu labelled compound by gamma counter analysis; assay type: ADME, organism-based; in short: as §1
[18] = Drug uptake in brain of SCID mouse xenografted with human HT-29 cells at 0.37 MBq/mouse, iv measured at 24 hrs using 177Lu labelled compound by gamma counter analysis; assay type: ADME, organism-based; in short: as §2
[19] = Drug uptake in large intestine of SCID mouse xenografted with human HT-29 cells at 0.37 MBq/mouse, iv measured at 24 hrs using 177Lu labelled compound by gamma counter analysis; assay type: ADME, organism-based; in short: as §2
[20] = Drug uptake in kidney of SCID mouse xenografted with human HT-29 cells at 0.37 MBq/mouse, iv measured at 72 hrs using 177Lu labelled compound by gamma counter analysis; assay type: ADME, organism-based; in short: as §2
[21] = Drug uptake in large intestine of SCID mouse xenografted with human HT-29 cells at 0.37 MBq/mouse, iv measured at 4 hrs using 177Lu labelled compound by gamma counter analysis; assay type: ADME, organism-based; in short: as §2
[22] = Drug uptake in bone of SCID mouse xenografted with human HT-29 cells at 0.37 MBq/mouse, iv measured at 72 hrs using 177Lu labelled compound by gamma counter analysis; assay type: ADME, organism-based, Bone element; in short: as §2
[23] = Drug uptake in spleen of SCID mouse xenografted with human HT-29 cells at 0.37 MBq/mouse, iv measured at 24 hrs using 177Lu labelled compound by gamma counter analysis; assay type: ADME, organism-based; in short: as §3
[24] = Drug uptake in lung of SCID mouse xenografted with human HT-29 cells at 0.37 MBq/mouse, iv measured at 72 hrs using 177Lu labelled compound by gamma counter analysis; assay type: ADME, organism-based; in short: as §2
[25] = Drug uptake in SCID mouse xenografted with human HT-29 cells assessed as tumour retention level at 0.37 MBq/mouse, iv measured at 72 hrs using 177Lu labelled compound by gamma counter analysis; assay type: ADME, organism-based; in short: as §1
[26] = Drug uptake in small intestine of SCID mouse xenografted with human HT-29 cells at 0.37 MBq/mouse, iv measured at 24 hrs using 177Lu labelled compound by gamma counter analysis; assay type: ADME, organism-based; in short: as §2
[27] = Drug uptake in lung of SCID mouse xenografted with human HT-29 cells at 0.37 MBq/mouse, iv measured at 24 hrs using 177Lu labelled compound by gamma counter analysis; assay type: ADME, organism-based; in short: as §2
[28] = Drug uptake in muscle of SCID mouse xenografted with human HT-29 cells at 0.37 MBq/mouse, iv measured at 24 hrs using 177Lu labelled compound by gamma counter analysis; assay type: ADME, organism-based, Muscle tissue; in short: as §2
[29] = Drug uptake in pancreas of SCID mouse xenografted with human HT-29 cells at 0.37 MBq/mouse, iv measured at 72 hrs using 177Lu labelled compound by gamma counter analysis; assay type: ADME, organism-based; in short: as §2

Drug uptake [1] [% ID/g]	Drug uptake [2] [% ID/g]	Drug excretion [3] [%ID]	Drug uptake [4] [% ID/g]	Drug uptake [5] [% ID/g]	Drug uptake [6] [% ID/g]	Drug uptake [7] [% ID/g]	Drug uptake [8] [% ID/g]	Drug uptake [9] [% ID/g]	Drug uptake [10] [% ID/g]	Drug uptake [11] [% ID/g]	Drug uptake [12] [% ID/g]	Drug uptake [13] [% ID/g]	Drug uptake [14] [% ID/g]	Drug excretion [15] [%ID]	Drug uptake [16] [% ID/g]	Drug uptake [18] [% ID/g]	Drug uptake [19] [% ID/g]	Drug uptake [20] [% ID/g]	Drug uptake [21] [% ID/g]	Structure (SMILES)	other results
1.8	2.6	73	8.3	1.1	4.3	19	0.44	5.3	8.4	0.51	1.62	7.6	18	56	0.77	0.04	2.6	28	4	Cc1cc(O)cc(C)c1C[C@H](NC(=O)[C@@H]1CCCN1C(=O)[C@H](CCCNC(=N)N)NC(=O)[C@H](CCCNC(=N)N)N(C)C(=O)[C@@H]1CCCN1C(=O)[C@H](CCCCN)NC(=O)[C@@H](CO)NC(=O)[C@@H](CO)NC(=O)[C@@H](CO)NC(=O)[C@H](Cc1cn(CC(=O)N[C@H](CO)C(=O)N[C@H](CO)C(=O)N[C@H](CO)C(=O)NCC(=O)NCCCC[C@H](NC(=O)[C@H](Cc2ccccc2)NC(=O)OCc2ccccc2)C(=O)NCCc2ccccc2)nn1)NC(=O)CN1CCN(CC(=O)O)CCN(CC(=O)O)CCN(CC(=O)O)CC1)C(=O)N[C@H](C(=O)N[C@@H](CC(C)C)C(=O)O)C(C)(C)C	Drug uptake [17]: 0.14 % ID/g; Drug uptake [22]: 1 % ID/g; Drug uptake [23]: 18 % ID/g; Drug uptake [24]: 1.2 % ID/g; Drug uptake [25]: 3.4 % ID/g; Drug uptake [26]: 5.6 % ID/g; Drug uptake [27]: 2.2 % ID/g; Drug uptake [28]: 0.38 % ID/g; Drug uptake [29]: 0.68 % ID/g
0.15	0.18	91.6	0.4	0.13	0.37	1	0.04	0.26	5.6	0.08	0.36	2.9	0.8	84.7	0.11	0.01	0.73	15	1	Cc1cc(O)cc(C)c1C[C@H](NC(=O)[C@@H]1CCCN1C(=O)[C@H](CCCNC(=N)N)NC(=O)[C@H](CCCNC(=N)N)N(C)C(=O)[C@@H]1CCCN1C(=O)[C@H](CCCCN)NC(=O)[C@@H](CO)NC(=O)[C@@H](CO)NC(=O)[C@@H](CO)NC(=O)[C@H](Cc1cn(CCNC(=O)[C@H](CCCNC(=N)N)NC(=O)[C@H](CC(C)C)NC(=O)CCC(=O)O)nn1)NC(=O)CN1CCN(CC(=O)O)CCN(CC(=O)O)CCN(CC(=O)O)CC1)C(=O)N[C@H](C(=O)N[C@@H](CC(C)C)C(=O)O)C(C)(C)C	Drug uptake [22]: 0.12 % ID/g; Drug uptake [23]: 1.6 % ID/g; Drug uptake [24]: 0.24 % ID/g; Drug uptake [25]: 2.6 % ID/g; Drug uptake [26]: 1.9 % ID/g; Drug uptake [27]: 0.25 % ID/g; Drug uptake [28]: 0.05 % ID/g; Drug uptake [29]: 0.08 % ID/g
1.1	0.8	80.8	0.73	0.14	0.53	1.4	0.09	0.67	6.4	0.21	0.73	3.5	1.9	69	0.18	0.02	1.1	46	1.2	Cc1cc(O)cc(C)c1C[C@H](NC(=O)[C@@H]1CCCN1C(=O)[C@H](CCCNC(=N)N)NC(=O)[C@H](CCCNC(=N)N)N(C)C(=O)[C@@H]1CCCN1C(=O)[C@H](CCCCN)NC(=O)[C@@H](CO)NC(=O)[C@@H](CO)NC(=O)[C@@H](CO)NC(=O)[C@H](Cc1cn(CCNC(=O)[C@H](CCCNC(=N)N)NC(=O)[C@H](CC(C)C)NC(=O)C2OC2C(=O)O)nn1)NC(=O)CN1CCN(CC(=O)O)CCN(CC(=O)O)CCN(CC(=O)O)CC1)C(=O)N[C@H](C(=O)N[C@@H](CC(C)C)C(=O)O)C(C)(C)C (stereo partly specified)	Drug uptake [17]: 0.01 % ID/g; Drug uptake [22]: 0.6 % ID/g; Drug uptake [23]: 1.7 % ID/g; Drug uptake [24]: 0.3 % ID/g; Drug uptake [25]: 3.9 % ID/g; Drug uptake [26]: 3.2 % ID/g; Drug uptake [27]: 0.45 % ID/g; Drug uptake [28]: 0.04 % ID/g; Drug uptake [29]: 0.15 % ID/g
